Test results published in ChEMBL document CHEMBL1129364, “Pyrrolobenzothiazepinones and pyrrolobenzoxazepinones: novel and specific non-nucleoside HIV-1 reverse transcriptase inhibitors with antiviral activity” (J Med Chem, 1996).
The source made the active and inactive calls. The calls are words filed in the database; no cut-off is given here.

Legend:
CEM-SS [1] = assay: (§1) Effective concentration against 50% survival of HIV -1 infected cells relative to uninfected untreated control (in vitro anti HIV-1 activity); format: functional, cell-based; settings: Homo sapiens
Summary of the method: (§2)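 HIV-1-infected CEM T4 lymphocytes were scored for protection from cell death. […] An AZT-treated positive control was run at the same time.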

[2] = Selective index is the ratio between IC50 and EC50; format: functional
Summary of the method: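 Selectivity index calculated as CEM-SS cytotoxic IC50 divided by anti-HIV-1 EC50.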

CEM-SS [3] = assay: Cytotoxic concentration against 50% survival of uninfected untreated control CEM-SS cells; format: cell-based; settings: Homo sapiens
[4] = tested on: Human immunodeficiency virus 1; assay: Effective dose against AZT resistant strain; NA ='Not active'; format: functional, organism-based
[5] = tested on: Human immunodeficiency virus 1; assay: Effective dose against HIV-1 (IIIB strain); NA ='Not active'; format: functional, organism-based
Summary of the method: (§3)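 ED50 measured against a panel of viruses in MT-2, MT-4 and CEM-SS cells. The panel comprised HIV-1 (6S) and (6R), the pyridinone-resistant strain A-17, HIV-1 IIIB, HIV-1 RF, a diphenyl sulfone-resistant HIV, N119, SIV MAC 251 and HIV-2 ROD.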

[6] = target: Human immunodeficiency virus type 1 reverse transcriptase (Human immunodeficiency virus 1, UniProt Q72547); assay: (§4) Compound was tested for Inhibition of HIV-1 RT activity.
Summary of the method: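 Recombinant HIV-1 RT (0.1 unit), 37 °C for 30 min in 50 mM Tris·HCl pH 8.2, 1 mM DTT, 80 mM KCl, 12 mM MgCl2, 0.01% Triton X-100. Template-primer poly(rA)/(dT)12-18 with [3H]dTTP or poly(rC)/(dG)12-18 with [3H]dGTP. Compounds added in DMSO (10% final). Stopped with 20% TCA; precipitate counted. IC50 is the mean of at least three experiments.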

MT2 [7] = assay: IC50 value determined from the inhibition of HIV strain AZT-sensitive activity tested on MT-2 cell lines; format: functional, cell-based; settings: Homo sapiens
[8] = as §1; format: functional; settings: Human immunodeficiency virus 1; summary of the method: as §2
[9] = tested on: Human immunodeficiency virus 2; assay: Inhibitory activity against HIV-2 (ROD); NA ='Not active'; format: functional, organism-based; summary of the method: as §3
MT2 [10] = assay: ED50 value determined from the inhibition of HIV strain AZT-sensitive activity tested on MT-2 cell lines.; format: functional; settings: Homo sapiens, read-out: ED50 (the source's name)
[11] = tested on: Human immunodeficiency virus 1; assay: Inhibitory activity against HIV-1 (A-17 cell lines); NA ='Not active'; format: functional, organism-based; summary of the method: as §3
[12] = target: Human immunodeficiency virus type 1 protease (Human immunodeficiency virus 1, UniProt Q72874); assay: as §4
Summary of the method: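 Recombinant HIV-1 RT (0.1 unit) was incubated 30 min at 37 °C in 50 mM Tris·HCl pH 8.2 with 1 mM DTT, 80 mM KCl, 12 mM MgCl2 and 0.01% Triton X-100. Template-primer was poly(rA)/(dT)12-18 with [3H]dTTP or poly(rC)/(dG)12-18 with [3H]dGTP. DMSO was 10% final. Reactions were stopped with TCA and precipitated radioactivity counted. IC50 is the mean of at least three experiments.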

[13] = Effective concentration against 50% survival of HIV -1 infected cells relative to uninfected untreated control (in vitro anti HIV-1 activity); NA ='Not active'; format: functional, Human immunodeficiency virus 1; summary of the method: as §2
[14] = Effective concentration against 50% survival of HIV -1 infected cells relative to uninfected untreated control (in vitro anti HIV-1 activity); NA =' Not active'; format: functional, Human immunodeficiency virus 1; summary of the method: as §2
[15] = tested on: Human immunodeficiency virus 2; assay: In vitro inhibitory activity against HIV-2 (ROD) HIV strain; NT ='Not active'; format: functional, organism-based; summary of the method: as §3
[16] = Selectivity index is the ratio between IC50 and ED50 from HIV-1 (6R) on MT-4 cell lines; format: functional, MT4
[17] = Selective index is the ratio between IC50 and EC50 from CEM-SS cells; format: functional
[18] = SI - selectivity index determined from the ratio of IC50 to the ED50 determined on MT-4 cell lines of AZT-sensitive HIV strain.; format: functional, MT4
MT4 [19] = assay: IC50 value determined from the inhibition of HIV strain HIV-1(IIIB), activity tested on MT-4 cell lines.; format: functional, cell-based; settings: Homo sapiens
[20] = Selectivity index is the ratio between IC50 and ED50 from HIV-1 (IIIB) on MT-4 cell lines; format: functional, MT4
MT4 [21] = assay: IC50 value determined from the inhibition of HIV strain AZT-sensitive activity tested on MT-4 cell lines.; format: functional, cell-based; settings: Homo sapiens
CEM-SS [22] = assay: IC50 value determined from the inhibition of HIV strain HIV-1 RF, activity tested on CEM-SScell lines.; format: functional, cell-based; settings: Homo sapiens
Summary of the method: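 Cell-protection assay: HIV-1-infected T4 lymphocytes (CEM-SS) scored for survival. The value is the drug concentration giving 50% survival of infected cells relative to uninfected untreated controls. An AZT-treated positive control was run at the same time under identical conditions. Details follow a previously reported procedure.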

MT4 [23] = assay: ED50 value determined from the inhibition of HIV strain HIV-1 (6R), activity tested on MT-4 cell lines.; format: functional; settings: Homo sapiens, read-out: ED50 (the source's name)
MT4 [24] = assay: ED50 value determined from the inhibition of HIV strain AZT-sensitive activity tested on MT-4 cell lines.; format: functional; settings: Homo sapiens, read-out: ED50 (the source's name)
[25] = tested on: Human immunodeficiency virus 1; assay: In vitro inhibitory activity against HIV-1 (A-17) HIV strain; NT ='Not active'; format: functional, organism-based; summary of the method: as §3
MT4 [26] = assay: ED50 value determined from the inhibition of HIV strain HIV-1(IIIB), activity tested on MT-4 cell lines.; format: functional; settings: Homo sapiens, read-out: ED50 (the source's name)
CEM-SS [27] = assay: ED50 value determined from the inhibition of HIV strain HIV-1 RF, activity tested on CEM-SS cell lines.; format: functional; settings: Homo sapiens, read-out: ED50 (the source's name)
MT4 [28] = assay: IC50 value determined from the inhibition of HIV strain HIV-1 (6R), activity tested on MT-4 cell lines.; format: functional, cell-based; settings: Homo sapiens

For `Cc1cn([C@H]2C[C@H](N=[N+]=[N-])[C@@H](CO)O2)c(=O)[nH]c1=O` [ZIDOVUDINE], which EC50 (CEM-SS [1]) is on record?
The EC50 was 0.0019 µM.

What about the SI [2] of the same compound?
Its SI is 526.

What about the IC50 (CEM-SS [3]) of the same compound?
The IC50 was > 1 µM.

For `CCC1(c2ccccc2)Sc2ccccc2-n2cccc2C1=O` (stereo unspecified), which Activity [4] is on record?
The Activity was “inactive”.

And the Activity [5]?
The Activity was “inactive”.

What about the IC50 [6] of the same compound?
Its IC50 is 15 µM.

And the IC50 (MT2 [7])?
The IC50 was 110 µM.

What about the SI [2] of the same compound?
Its SI is 55.2.

What about the IC50 (CEM-SS [3]) of the same compound?
The IC50 was 100 µM.

What about the EC50 [8] of the same compound?
The EC50 was 1.8 µM.

What about the Activity [9] of the same compound?
The Activity was “inactive”.

And the EC50 (MT2 [10])?
Its EC50 is 8.7 µM.

And the Activity [11]?
The Activity was “inactive”.

For `CCCC1(c2ccccc2)Oc2ccccc2-n2cccc2C1=O` (stereo unspecified), which IC50 [6] is on record?
The IC50 was 500 µM.

And the IC50 (CEM-SS [3])?
The IC50 was > 150 µM.

Which IC50 [6] does the source give for `O=C1c2cccn2-c2ccccc2SC1c1ccccc1` (stereo unspecified) here?
Its IC50 is 100 µM.

And the IC50 (CEM-SS [3])?
The IC50 was 18.3 µM.

Which IC50 [6] does the source give for `C=CCC1(CC)Oc2ccccc2-n2cccc2C1=O` (stereo unspecified) here?
Its IC50 is 5 µM.

For `CC(C)=CCC1(c2ccccc2)Oc2ccccc2-n2cccc2C1=O` (stereo unspecified), which IC50 [6] is on record?
The IC50 was > 500 µM.

What about the IC50 (CEM-SS [3]) of the same compound?
The IC50 was 120 µM.

With `O=C1c2cccn2-c2ccccc2OC1(CC1CC1)c1ccccc1` (stereo unspecified) as the compound, how does the IC50 [6] read?
Its IC50 is > 500 µM.

And the IC50 (CEM-SS [3])?
Its IC50 is 11.8 µM.

With `CCC1(CC=C(C)C)Oc2ccccc2-n2cccc2C1=O` (stereo unspecified) as the compound, how does the SI [2] read?
Its SI is 35.

And the IC50 (CEM-SS [3])?
Its IC50 is 45.2 µM.

What about the EC50 [8] of the same compound?
The EC50 was 1.35 µM.

For `O=C1c2cccn2-c2cc3ccccc3cc2OC1c1ccccc1` (stereo unspecified), which IC50 [6] is on record?
Its IC50 is > 300 µM.

Which IC50 [12] does the source give for `CCOC1=C(c2ccccc2)Oc2ccccc2-n2cccc21` here?
Its IC50 is > 300 µM.

For `CCC1(c2ccccc2)C(=O)c2cccn2-c2ccccc2S1(=O)=O` (stereo unspecified), which IC50 [6] is on record?
The IC50 was > 300 µM.

Which IC50 [6] does the source give for `O=C1c2cccn2-c2ccccc2OC1c1ccc2ccccc2c1` (stereo unspecified) here?
Its IC50 is > 300 µM.

Which IC50 [6] does the source give for `CC1(c2ccccc2)Sc2ccccc2-n2cccc2C1=O` (stereo unspecified) here?
Its IC50 is 5 µM.

What about the EC50 [8] of the same compound?
Its EC50 is 0.81 µM.

For `C=CCC1(c2ccccc2)Oc2ccccc2-n2cccc2C1=O` (stereo unspecified), which IC50 [6] is on record?
Its IC50 is 25 µM.

What about the SI [2] of the same compound?
The SI was 9.

And the IC50 (CEM-SS [3])?
The IC50 was 6.4 µM.

And the EC50 [8]?
The EC50 was 0.71 µM.

Which IC50 [6] does the source give for `CCC1Oc2ccccc2-n2cccc2C1=O` (stereo unspecified) here?
The IC50 was 100 µM.

With `CCC1(c2ccccc2)Sc2c(Cl)cccc2-n2cccc2C1=O` (stereo unspecified) as the compound, how does the IC50 [6] read?
The IC50 was 500 µM.

Which IC50 [6] does the source give for `CCCC1(CC)Oc2ccccc2-n2cccc2C1=O` (stereo unspecified) here?
The IC50 was 10 µM.

With `CC1(c2ccccc2)Oc2ccccc2-n2cccc2C1=O` (stereo unspecified) as the compound, how does the IC50 [6] read?
The IC50 was 10 µM.

And the SI [2]?
The SI was 19.7.

What about the IC50 (CEM-SS [3]) of the same compound?
The IC50 was 6.9 µM.

What about the EC50 [8] of the same compound?
Its EC50 is 0.35 µM.

Which IC50 [6] does the source give for `O=C1c2cccn2-c2ccccc2OC1c1ccccc1` (stereo unspecified) here?
The IC50 was > 300 µM.

With `CCC1(c2ccc3ccccc3c2)Oc2ccccc2-n2cccc2C1=O` (stereo unspecified) as the compound, how does the IC50 [6] read?
The IC50 was 0.5 µM.

What about the SI [2] of the same compound?
The SI was 44.

What about the IC50 (CEM-SS [3]) of the same compound?
The IC50 was 37.3 µM.

And the EC50 [8]?
Its EC50 is 0.85 µM.

Which IC50 [6] does the source give for `CCC1(c2ccccc2)C(=O)c2cccn2-c2ccccc2[S+]1[O-]` (stereo unspecified) here?
The IC50 was 500 µM.

For `CCC1(c2ccccc2)Sc2ccc(C)cc2-n2cccc2C1=O` (stereo unspecified), which IC50 [6] is on record?
The IC50 was > 600 µM.

What about the IC50 [13] of the same compound?
Its IC50 is “Not Active”.

For `CCC1(c2ccccc2)Sc2cccc(Cl)c2-n2cccc2C1=O` (stereo unspecified), which IC50 [6] is on record?
The IC50 was 600 µM.

What about the IC50 [14] of the same compound?
Its IC50 is “Not Active”.

For `CCC1(c2ccccc2)Oc2cc3ccccc3cc2-n2cccc2C1=O` (stereo unspecified), which IC50 [6] is on record?
The IC50 was 150 µM.

With `CCc1cc(NCc2nc3c(Cl)ccc(Cl)c3o2)c(O)nc1C` [L-697661] as the compound, how does the IC50 [6] read?
The IC50 was 0.15 µM.

For `CCC1(c2ccccc2)Oc2ccccc2-n2cccc2C1=O` (stereo unspecified), which Activity [15] is on record?
Its Activity is “inactive”.

And the SI [16]?
Its SI is 1.7.

And the SI [17]?
Its SI is 10.4.

And the IC50 [6]?
The IC50 was 0.25 µM.

What about the SI [18] of the same compound?
The SI was 8.

And the IC50 (MT4 [19])?
The IC50 was 3.31 µM.

And the SI [20]?
The SI was 25.

And the IC50 (MT4 [21])?
Its IC50 is 3.3 µM.

What about the IC50 (CEM-SS [22]) of the same compound?
The IC50 was 10.4 µM.

What about the EC50 (MT4 [23]) of the same compound?
Its EC50 is 1.6 µM.

What about the EC50 (MT4 [24]) of the same compound?
The EC50 was 0.42 µM.

And the Activity [25]?
The Activity was “inactive”.

And the IC50 (CEM-SS [3])?
The IC50 was 4.9 µM.

What about the EC50 [8] of the same compound?
The EC50 was 0.47 µM.

What about the EC50 (MT4 [26]) of the same compound?
Its EC50 is 0.13 µM.

What about the EC50 (CEM-SS [27]) of the same compound?
Its EC50 is 0.12 µM.

And the IC50 (MT4 [28])?
Its IC50 is 2.9 µM.
